Data set [1] has as its system Trypanosoma cruzi. The data set can be described thus: Antiprotozoal activity against Trypanosoma cruzi epimastigotes assessed as inhibition of parasite growth incubated for 72 hrs followed by alamar blue addition further incubated for 24 hrs. Format: functional, organism-based. The method in brief:
(§1)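 CL-Luc:Neon epimastigotes, 2.5 x 10^5/well in RPMI-1640, exposed 72 h at 27 C to 8-point 2:1 serial dilutions (DMSO <0.5% final); Alamar Blue […] added, 24 h further, read at 540 nm; IC50 interpolated from sigmoidal variable-slope fit; triplicates, three independent experiments.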

The nature of data set [2]: Cytotoxicity against golden hamster BSR cells assessed as reduction in cell viability incubated for 72 hrs followed by alamar blue addition further incubated for 6 hrs. Format: cell-based. The following applies: Mesocricetus auratus. The method in brief:
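BSR (BHK-21 subclone) cells, 5 x 10^4/well in DMEM with 5% FBS, adhered 6 h at 37 C, 5% CO2, then given 8-point 2:1 drug dilutions for 72 h; Alamar Blue added for 6 h, absorbance 540 nm; IC50 from sigmoidal variable-slope fit; triplicates, three independent experiments.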
A general note: The colour change of resazurin is a common sign of viable cells or microbes.

Data set [3] is described as follows: Selectivity index, ratio of IC50 for cytotoxicity against golden hamster BSR cells to IC50 for antiprotozoal activity against Trypanosoma cruzi epimastigotes. Format: toxicity, cell-based. The settings on record: read-out: Selectivity Index. The method in brief: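 Selectivity index as ratio of BSR cell IC50 to epimastigote IC50, both from 72 h Alamar Blue assays.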

Data set [4] has as its system Trypanosoma cruzi. Kind of data set: Antiprotozoal activity against Trypanosoma cruzi epimastigotes assessed as decrease in parasitemia by measuring change in fluorescence intensity at >2.5 uM measured after 3 days by flourescence based analysis. Format: functional, organism-based. The settings on record: dose microM >2.5, time 3.0 day.
Data set [5] has as its system Trypanosoma cruzi. Kind of data set: Antitrypanosomal activity against Trypanosoma cruzi amastigotes infected in BSR cells assessed as inhibition of replication of intracellular amastigotes incubated for 72 hrs by fluorescence based analysis. Format: functional, organism-based. An outline of the steps:
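BSR cells (5 x 10^4/well) attached 6 h, infected overnight with CL-Luc:Neon tissue-culture trypomastigotes at MOI 10, washed 3x PBS, then drug in DMEM with 1% FBS for 72 h; fixed in 4% paraformaldehyde 30 min, fluorescence read ex 488/em 525 nm; IC50 by curve interpolation; triplicates, three experiments.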

The subject of data set [6] is Trypanosoma cruzi. The data set can be described thus: Antitrypanosomal activity against Trypanosoma cruzi trypomastigotes assessed as inhibition of cellular invasion incubated for 6 hrs in high-glucose DMEM medium followed by compound washout further infected in BSR cells measured after 72 hrs by fluorescence based analysis. Format: functional, organism-based. An outline of the steps: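 Tissue-culture trypomastigotes exposed to drug dilutions 6 h at 37 C in high-glucose DMEM with 10% FBS, washed 3x PBS, used to infect BSR cells overnight; non-internalised parasites washed off, 1% FBS medium, infection run 72 h further; amastigote fluorescence (ex 488/em 525 nm) read; IC50 for invasion reduction by curve interpolation.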

Data set [7] is described as follows: Selectivity index, ratio of cytotoxicity against golden hamster BSR cells to IC50 for antitrypanosomal activity against Trypanosoma cruzi amastigotes infected in BSR cells. Format: toxicity, cell-based. The settings on record: read-out: Selectivity Index. An outline of the steps: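 Selectivity index as ratio of BSR cell IC50 to intracellular amastigote IC50 (72 h fluorescence read-out).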

Data set [8] in a line: Selectivity index, ratio of cytotoxicity against golden hamster BSR cells to IC50 for antitrypanosomal activity against Trypanosoma cruzi trypomastigotes. Format: toxicity, cell-based. The settings on record: read-out: Selectivity Index. The method in brief:
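Selectivity index as ratio of BSR cell IC50 to trypomastigote invasion IC50 (6 h pre-exposure, fluorescence read-out).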

Data set [9] relates to Trypanosoma cruzi. Kind of data set: Trypanocidal activity against Trypanosoma cruzi CL-Luc-Neon amastigotes infected in BSR cells assessed as inhibition of parasite growth at 20 times IC50 incubated for 20 days measured after 10 days of compound wash out by epifluorescence microscopy analysis. Format: functional, organism-based. The following applies: time 20.0 day. An outline of the steps: (§2)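 BSR cells on 8-well slides or 24-well plates infected with CL-Luc:Neon trypomastigotes as in the amastigote assay, then exposed to 10 or 20 x IC50 for 10 or 20 days, compound renewed every 4 days; after removal, followed up to 30 days by light and fluorescence microscopy at 37 C, 5% CO2; three wells per treatment, 30 captures per timepoint; relapse day recorded.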

For data set [10], the system named is Trypanosoma cruzi. The data set can be described thus: Trypanocidal activity against Trypanosoma cruzi CL-Luc-Neon amastigotes infected in BSR cells assessed as inhibition of parasite growth at 20 times IC50 incubated for 20 days measured after 30 days of compound wash out by epifluorescence microscopy analysis. Format: functional, organism-based. The following applies: time 20.0 day. The method in brief: as §2

The subject of data set [11] is Trypanosoma cruzi. The data set can be described thus: Antitrypanosomal activity against Trypanosoma cruzi trymastigotes assessed as blockage of trypomastigote infectivity at >50 uM incubated for 6 hrs followed by compound washout further infected in BSR cells for 18 hrs measured after 120 hrs post infection by inverted fluorescence microscope analysis. Format: functional, organism-based. The following applies: dose microM >50, time 6.0 hrs. An outline of the steps: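 Trypomastigotes held 6 h in serial drug concentrations, washed 3x PBS, then infect BSR cells at 10:1 trypomastigote:cell for 18 h; at 120 h post-infection, amastigote replication inspected by inverted epifluorescence microscopy (30 images per treatment, DAPI-stained host nuclei) to find the concentration preventing productive infection.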

Data set [12] can be described thus: Genotoxicity in human TK6 cells assessed as decrease in cell proliferation at 40 uM incubated for 3 hrs by comet assay relative to control. Format: cell-based. On the set-up: scale not given: the % may be the effect or the level left. The following applies: tk6, 3 h. The method in brief: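 TK-6 cells (6 x 10^5 in 1 mL RPMI 1640 with 10% FBS) treated 3 h, washed, cultured 48 h at 37 C, 5% CO2 with agitation, counted at 24 and 48 h; relative suspension growth = TSG treated/TSG control as percentage; three independent experiments.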

Data set [13] concerns Trypanosoma cruzi. Kind of data set: Trypanocidal activity against Trypanosoma cruzi epimastigotes assessed as inhibition of parasite growth by alamar blue staining based fluorescence analysis. Format: functional, organism-based. An outline of the steps:
as §1

The subject of data set [14] is Trypanosoma cruzi. The data set can be described thus: Trypanocidal activity against Trypanosoma cruzi amastigotes assessed as inhibition of parasite growth by alamar blue staining based fluorescence analysis. Format: functional, organism-based.
Data set [15] concerns Trypanosoma cruzi. The data set can be described thus: Trypanocidal activity against Trypanosoma cruzi trypomastigotes assessed as inhibition of parasite growth by alamar blue staining based fluorescence analysis. Format: functional, organism-based.
Data set [16] relates to Trypanosoma cruzi. The data set can be described thus: Synergistic trypanocidal activity against Trypanosoma cruzi epimastigotes assessed as combination index at IC50 in presence of benznidazole by alamar blue staining based fluorescence analysis. Format: functional. The method in brief: (§3)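 Benznidazole IC50 redetermined by Alamar Blue or fluorescence read-outs under each stage's standard seeding conditions in the presence of the partner drug at its IC50; combination index by isobologram method (Ci <1 synergy, =1 additive, >1 antagonism); triplicate per plate, repeated at least twice.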

In data set [17] the test system is Trypanosoma cruzi. The data set can be described thus: Synergistic trypanocidal activity against Trypanosoma cruzi amastigotes assessed as combination index at IC50 in presence of benznidazole by alamar blue staining based fluorescence analysis. Format: functional. An outline of the steps: as §3
Data set [18] has as its system Trypanosoma cruzi. Kind of data set: Synergistic trypanocidal activity against Trypanosoma cruzi trypomastigotes assessed as combination index at IC50 in presence of benznidazole by alamar blue staining based fluorescence analysis. Format: functional. An outline of the steps: as §3
Data set [19] deals with Trypanosoma cruzi. The data set can be described thus: Trypanocidal activity against Trypanosoma cruzi epimastigotes assessed as fold decrease in benznidazole IC50 by alamar blue staining based fluorescence analysis relative to control. Format: functional. On the set-up: scale not given: the % may be the effect or the level left. The method in brief:
as §3

Data set [20] has as its system Trypanosoma cruzi. Kind of data set: Trypanocidal activity against Trypanosoma cruzi trypomastigotes assessed as fold decrease in benznidazole IC50 by alamar blue staining based fluorescence analysis relative to control. Format: functional. The method in brief: as §3
For data set [21], the system named is Trypanosoma cruzi. The data set can be described thus: Trypanocidal activity against Trypanosoma cruzi CL-Luc-Neon amastigotes infected in BSR cells assessed as inhibition of parasite growth at 10 times IC50 incubated for 20 days measured after 10 days of compound wash out by epifluorescence microscopy analysis. Format: functional, organism-based. The settings on record: time 20.0 day. An outline of the steps: as §2

Data set [22] has as its system Trypanosoma cruzi. Kind of data set: Trypanocidal activity against Trypanosoma cruzi CL-Luc-Neon amastigotes infected in BSR cells assessed as inhibition of parasite growth at 10 times IC50 incubated for 10 days measured after 10 days of compound wash out by epifluorescence microscopy analysis. Format: functional, organism-based. The settings on record: time 10.0 day. The method in brief:
as §2

For data set [23], the system named is Trypanosoma cruzi. The data set can be described thus: Antitrypanosomal activity against Trypanosoma cruzi trymastigotes assessed as blockage of trypomastigote infectivity at >100 uM incubated for 6 hrs followed by compound washout further infected in BSR cells for 18 hrs measured after 5 days post infection by inverted fluorescence microscope analysis. The following applies: dose microM >100, time 6.0 hrs.

The nature of data set [24]: Genotoxicity in human TK6 cells assessed as decrease in cell proliferation at 20 uM incubated for 3 hrs by comet assay. The settings on record: tk6, 3 h. Format: cell-based. An outline of the steps:
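TK-6 human lymphoblastoid cells (6 x 10^5 in 1 mL culture medium) exposed 3 h, washed three times, then grown 48 h in fresh medium at 37 C, 5% CO2 with agitation, and counted at 24 h (to adjust density) and at 48 h. Relative suspension growth is total suspension growth (48 h count / pre-treatment count) as % of untreated control. Triplicates, three independent experiments.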

Molecules are shown by their SMILES. Active and inactive are the calls of the source. No cut-off for these calls is given here.

For the compound `O=C(CCn1ccnc1)c1ccc(Cl)c(F)c1`, the half-inhibitory concentration (IC50) (as a rule, the concentration needed to halve the response being measured) is 23.3 µM in the data set with Trypanosoma cruzi [1] and 135 µM in [2]. Also, the selectivity ratio in data set [3] worked out at 6.

Turning to `COc1ccc(C(=O)CCn2ccnc2[N+](=O)[O-])cc1`, the 50% inhibitory concentration (IC50) with Trypanosoma cruzi [1] turned out to be 2.2 µM; in data set [2] it was 84.7 µM; in the data set on Trypanosoma cruzi [5], 3.3 µM; in the data set with Trypanosoma cruzi [6], 9.1 µM; with Trypanosoma cruzi [13], 1.2 µM; in the data set on Trypanosoma cruzi [14], 0.4 µM. Further, the IC50 in the data set on Trypanosoma cruzi [15] was 5.4 µM. Also, the results for the selectivity ratio in data set [3], in data set [7] and in [8] were 43, 28 and 9, respectively. Also, the outcome in the data set with Trypanosoma cruzi [4], with Trypanosoma cruzi [9], with Trypanosoma cruzi [10] and in the data set on Trypanosoma cruzi [11] was Active. Besides, the Activity in data set [12] is recorded as 45%; in the data set on Trypanosoma cruzi [19], 70%. In addition, the CI in the data set with Trypanosoma cruzi [16] is on record as 0.33; with Trypanosoma cruzi [17], 0.81; with Trypanosoma cruzi [18] it was 0.21. Moreover, the “fold change (FC)” value with Trypanosoma cruzi [20] is 4.

For `O=C(CCn1ccnc1)c1ccc(F)c2ccccc12`, the IC50 in the data set with Trypanosoma cruzi [1] amounted to 7.4 µM; in [2], 72.2 µM; in the data set with Trypanosoma cruzi [5] it was 6.1 µM; with Trypanosoma cruzi [6], 16.6 µM. Moreover, the selectivity ratio in [3] was 10; in [7], 12; in data set [8] it was 4. The result with Trypanosoma cruzi [21] and with Trypanosoma cruzi [22] was inactive.

Regarding `O=C(CCn1cnc2ccccc21)C12CC3CC(CC(C3)C1)C2`, the values for the concentration for half-maximal inhibition (IC50) (in the data set with Trypanosoma cruzi [1]; in data set [2]) were 24.8 µM and 67.6 µM, respectively. The selectivity ratio in data set [3] was 3.

Regarding `O=C(Cn1ccnc1[N+](=O)[O-])NCc1ccccc1` [BENZNIDAZOLE], the half-inhibitory concentration (IC50) in data set [2] was 267 µM; in the data set on Trypanosoma cruzi [5], 0.5 µM; in the data set with Trypanosoma cruzi [6], 22.4 µM. The selectivity ratio is 67 in data set [3], 504 in data set [7] and 12 in [8]. Also, the outcome with Trypanosoma cruzi [4], in the data set with Trypanosoma cruzi [9] and in the data set on Trypanosoma cruzi [10] was Active. For the same compound, the outcome with Trypanosoma cruzi [23] was inactive.

Turning to `O=C(CCn1ccnc1)c1ccc([N+](=O)[O-])cc1`, the IC50 in the data set on Trypanosoma cruzi [1] was 12.9 µM; in data set [2], 93.9 µM; with Trypanosoma cruzi [5], 9.1 µM. The selectivity ratio turned out to be 7 in data set [3] and 10 in data set [7].

Turning to `COc1cc(OC)cc(C(=O)CCn2cnc3ccccc32)c1`, the IC50 was 11.1 µM in the data set on Trypanosoma cruzi [1] and 70.1 µM in data set [2]. Also, the selectivity ratio in data set [3] stood at 6.

As for `Cc1ccccc1C(=O)CCn1ccnc1`, the half-inhibitory concentration (IC50) in the data set on Trypanosoma cruzi [1] is 21.4 µM; in data set [2], 145 µM. Besides, in [3], the selectivity ratio was 7.

On to `O=C(CCn1ccnc1)c1cccc([N+](=O)[O-])c1`, for which the concentration for half-maximal inhibition (IC50) is 21.6 µM in the data set with Trypanosoma cruzi [1], 177 µM in data set [2], 12.2 µM with Trypanosoma cruzi [5] and 23 µM in the data set on Trypanosoma cruzi [6]. The selectivity ratio in data set [3] was 8; in [7], 15; in data set [8], 8. In addition, the outcome with Trypanosoma cruzi [21] and in the data set with Trypanosoma cruzi [22] was inactive.

As for `COS(C)(=O)=O` [METHANESULFONIC ACID METHYL ESTER], in data set [24], the Activity result is on record as “Toxic”.

Values taken from ChEMBL document CHEMBL4840308, “Design and synthesis of Mannich base-type derivatives containing imidazole and benzimidazole as lead compounds for drug discovery in Chagas Disease” (Eur J Med Chem, 2021).
